Measurements reported in ChEMBL document CHEMBL4334541, “Nicotinamide Phosphoribosyltransferase (NAMPT) Is a New Target of Antitumor Agent Chidamide” (ACS Med Chem Lett, 2020).
Active and inactive are the calls of the source. The rule behind the calls is not given here.

Assays:
[1] = biological target: T1, Nicotinamide phosphoribosyltransferase (Homo sapiens, UniProt P43490); assay: Inhibition of NAMPT in human HEL cells assessed as decrease in cellular NAD+ level after 24 hrs in presence of NMN by MTT assay; format: cell-based
Procedure, shortened: (§1)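 Rescue test in HCT116, K562, HL60 and HEL cells, with NMN supplemented at 10 μM alongside compound treatment.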
Target sequence in this assay (P43490 whole entry, looked up): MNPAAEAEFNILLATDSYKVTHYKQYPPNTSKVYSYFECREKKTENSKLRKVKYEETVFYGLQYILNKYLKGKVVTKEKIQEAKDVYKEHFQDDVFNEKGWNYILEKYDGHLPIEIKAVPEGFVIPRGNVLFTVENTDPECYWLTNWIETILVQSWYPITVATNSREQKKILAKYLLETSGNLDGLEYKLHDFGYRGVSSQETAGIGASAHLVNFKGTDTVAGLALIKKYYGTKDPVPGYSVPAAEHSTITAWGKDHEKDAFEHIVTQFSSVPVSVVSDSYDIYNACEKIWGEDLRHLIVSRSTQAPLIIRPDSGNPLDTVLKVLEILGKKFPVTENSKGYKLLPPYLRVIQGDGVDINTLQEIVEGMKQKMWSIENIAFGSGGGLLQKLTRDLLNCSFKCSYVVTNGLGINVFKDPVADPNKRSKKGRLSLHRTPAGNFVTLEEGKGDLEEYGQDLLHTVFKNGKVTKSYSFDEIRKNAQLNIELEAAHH

[2] = biological target: T1, Nicotinamide phosphoribosyltransferase; assay: Inhibition of NAMPT in human K562 cells assessed as decrease in cellular NAD+ level after 24 hrs in presence of NA by MTT assay; format: cell-based
Procedure, shortened: (§2)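 Rescue test in HCT116, K562, HL60 and HEL cells, with NA supplemented at 4 μM alongside compound treatment.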
Target sequence in this assay (P43490 whole entry, looked up): as above

HEL [3] = assay: Antiproliferative activity against human HEL cells NAMPT deficient assessed as reduction in cell viability after 72 hrs by CCK8 assay; format: functional, cell-based
Procedure, shortened: (§3)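 NAMPT-deficient cells were generated by siRNA knockdown of NAMPT before cytotoxicity testing.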

HL-60 [4] = assay: Antiproliferative activity against human HL60 cells NAMPT deficient assessed as reduction in cell viability after 72 hrs by CCK8 assay; format: functional, cell-based; details: HL-60, 72 h; procedure, shortened: as §3
[5] = biological target: T1, Nicotinamide phosphoribosyltransferase; assay: Inhibition of NAMPT in human HL60 cells assessed as decrease in cellular NAD+ level after 24 hrs in presence of NA by MTT assay; format: cell-based; procedure, shortened: as §2
Target sequence in this assay (P43490 whole entry, looked up): as above

K562 [6] = assay: Antiproliferative activity against human K562 cells NAMPT deficient assessed as reduction in cell viability after 72 hrs by CCK8 assay; format: functional, cell-based; details: K562, 72 h; procedure, shortened: as §3
[7] = biological target: T1, Nicotinamide phosphoribosyltransferase; assay: Inhibition of NAMPT in human HL60 cells assessed as decrease in cellular NAD+ level after 24 hrs in presence of NMN by MTT assay; format: cell-based; procedure, shortened: as §1
Target sequence in this assay (P43490 whole entry, looked up): as above

K562 [8] = assay: Antiproliferative activity against human K562 cells assessed as reduction in cell viability after 72 hrs by CCK8 assay; format: functional, cell-based; details: K562, 72 h
HL-60 [9] = assay: Antiproliferative activity against human HL60 cells assessed as reduction in cell viability after 72 hrs by CCK8 assay; format: functional, cell-based; details: HL-60, 72 h
[10] = biological target: T1, Nicotinamide phosphoribosyltransferase; assay: Inhibition of NAMPT in human K562 cells assessed as decrease in cellular NAD+ level after 24 hrs in presence of NMN by MTT assay; format: cell-based; procedure, shortened: as §1
Target sequence in this assay (P43490 whole entry, looked up): as above

HCT-116 [11] = assay: Antiproliferative activity against human HCT116 cells NAMPT deficient assessed as reduction in cell viability after 72 hrs by CCK8 assay; format: functional, cell-based; details: HCT-116, 72 h; procedure, shortened: as §3
[12] = biological target: T1, Nicotinamide phosphoribosyltransferase; assay: Inhibition of NAMPT in human HCT116 cells assessed as decrease in cellular NAD+ level after 24 hrs in presence of NA by MTT assay; format: cell-based; procedure, shortened: as §2
Target sequence in this assay (P43490 whole entry, looked up): as above

HEL [13] = assay: Antiproliferative activity against human HEL cells assessed as reduction in cell viability after 72 hrs by CCK8 assay; format: functional, cell-based
[14] = biological target: T1, Nicotinamide phosphoribosyltransferase; assay: Inhibition of NAMPT in human HCT116 cells assessed as decrease in cellular NAD+ level after 24 hrs by MTT assay; format: cell-based
Procedure, shortened: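 Relative cellular NAD+ level in HCT116 cells after 24 h exposure to a range of compound concentrations, compared qualitatively with an untreated control.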

[15] = biological target: T1, Nicotinamide phosphoribosyltransferase; assay: Inhibition of NAMPT in human HCT116 cells assessed as decrease in cellular NAD+ level after 24 hrs in presence of NMN by MTT assay; format: cell-based; procedure, shortened: as §1
[16] = biological target: T1, Nicotinamide phosphoribosyltransferase; assay: Inhibition of NAMPT in human HEL cells assessed as decrease in cellular NAD+ level after 24 hrs in presence of NA by MTT assay; format: cell-based; procedure, shortened: as §2
[17] = biological target: T1, Nicotinamide phosphoribosyltransferase; assay: Inhibition of human NAMPT using NAM and PRPP as substrates incubated for 90 mins in presence of NMNAT by fluorometric method
Target sequence in this assay (P43490 whole entry): as the sequence (P43490 whole entry, looked up) above

HCT-116 [18] = assay: Antiproliferative activity against human HCT116 cells assessed as reduction in cell viability after 72 hrs by CCK8 assay; format: functional, cell-based; details: HCT-116, 72 h

- inhibition [1]: inactive
- inhibition [2]: inactive
- IC50 (HL-60 [4]): 3.2 µM
- inhibition [5]: inactive
- IC50 (K562 [6]): 2.4 µM
- inhibition [7]: inactive
- IC50 (K562 [8]): 0.32 µM
- IC50 (HL-60 [9]): 0.0022 µM
- inhibition [10]: inactive
- IC50 (HCT-116 [11]): > 20 µM
- inhibition [12]: inactive
- inhibition [14]: Active
- inhibition [15]: inactive
- inhibition [16]: inactive
- IC50 [17]: 2.1 µM
- IC50 (HCT-116 [18]): 0.34 µM
SMILES: Nc1cc(F)ccc1NC(=O)c1ccc(CNC(=O)/C=C/c2cccnc2)cc1 [TUCIDINOSTAT]
- IC50 (HEL [3]): 1.8 µM
- IC50 (HEL [13]): 0.013 µM
